pIC50: −log10 of the molar value. Square brackets hold non-standard residues; d marks the D form. Peptide text beside a SMILES is read from it. pY = N[C@@H](Cc1ccc(OP(=O)(O)O)cc1)C(=O)O Bounds are passed on as bounds.

What all share (design): species or system Escherichia coli
Assay [1] concerns the target Proto-oncogene tyrosine-protein kinase Src (Homo sapiens, UniProt P12931). Nature of the assay: Binding affinity against Src SH2 domain.
The target of assay [2] is Tyrosine-protein kinase SYK (Homo sapiens, UniProt P43405). The assay can be described thus: Binding affinity against Syk protein tyrosine kinase SH2 domain.
The target of assay [3] is T1, Tyrosine-protein kinase ZAP-70 (Homo sapiens, UniProt P43403).
T1 sequence (P43403 whole entry): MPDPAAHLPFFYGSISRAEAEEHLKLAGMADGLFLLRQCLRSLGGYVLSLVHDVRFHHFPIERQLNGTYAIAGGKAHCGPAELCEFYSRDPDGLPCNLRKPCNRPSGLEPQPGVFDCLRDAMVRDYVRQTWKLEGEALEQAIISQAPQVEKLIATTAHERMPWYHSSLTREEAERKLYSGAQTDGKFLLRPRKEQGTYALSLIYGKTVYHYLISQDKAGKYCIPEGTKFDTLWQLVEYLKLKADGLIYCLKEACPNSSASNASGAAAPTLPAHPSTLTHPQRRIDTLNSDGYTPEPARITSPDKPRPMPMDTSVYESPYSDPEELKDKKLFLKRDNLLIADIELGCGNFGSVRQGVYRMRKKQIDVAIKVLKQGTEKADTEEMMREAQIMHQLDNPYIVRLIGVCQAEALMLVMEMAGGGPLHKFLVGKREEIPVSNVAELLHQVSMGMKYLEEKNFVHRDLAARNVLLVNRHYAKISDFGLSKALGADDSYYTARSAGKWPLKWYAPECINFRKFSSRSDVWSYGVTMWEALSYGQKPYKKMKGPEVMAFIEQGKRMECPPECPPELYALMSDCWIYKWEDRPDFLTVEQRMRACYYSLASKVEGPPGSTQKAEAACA
Nature of the assay: Binding affinity against SH2 domain of Zeta-chain (TCR) associated protein kinase 70 kDa.

Assay [4] concerns the target Growth factor receptor-bound protein 2 (Homo sapiens, UniProt P62993). The assay can be described thus: Binding affinity against Growth factor receptor bound protein 2. A digest of the protocol:
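Fluorescence polarization competition assay using human Grb2 SH2 (residues 55–152), expressed in E. coli BL21(DE3) and purified on phosphotyrosine-agarose. Compounds were serially diluted 1:2 across 1000–0.04 μM in 20 mM phosphate pH 7.4 with 100 mM NaCl, 10 mM DTT, 4% DMSO, 1 mM EDTA and 0.1% bovine γ-globulin. They were added to 1.25 µM protein premixed with 20 nM fluorescein-labelled peptide (ex 485/em 530 nm). IC50 was taken from percent tracer bound relative to vehicle, as the mean of ≥3 experiments.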

Growth factor receptor-bound protein 2, sequence (P62993 whole entry, the tested form may be a part): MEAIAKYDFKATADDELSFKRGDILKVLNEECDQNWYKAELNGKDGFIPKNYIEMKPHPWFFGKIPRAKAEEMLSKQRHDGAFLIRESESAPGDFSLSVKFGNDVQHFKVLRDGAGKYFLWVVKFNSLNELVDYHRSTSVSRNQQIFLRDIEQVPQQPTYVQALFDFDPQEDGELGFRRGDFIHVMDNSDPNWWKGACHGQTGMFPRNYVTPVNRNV
Proto-oncogene tyrosine-protein kinase Src, sequence (P12931 2-536 limits assumed): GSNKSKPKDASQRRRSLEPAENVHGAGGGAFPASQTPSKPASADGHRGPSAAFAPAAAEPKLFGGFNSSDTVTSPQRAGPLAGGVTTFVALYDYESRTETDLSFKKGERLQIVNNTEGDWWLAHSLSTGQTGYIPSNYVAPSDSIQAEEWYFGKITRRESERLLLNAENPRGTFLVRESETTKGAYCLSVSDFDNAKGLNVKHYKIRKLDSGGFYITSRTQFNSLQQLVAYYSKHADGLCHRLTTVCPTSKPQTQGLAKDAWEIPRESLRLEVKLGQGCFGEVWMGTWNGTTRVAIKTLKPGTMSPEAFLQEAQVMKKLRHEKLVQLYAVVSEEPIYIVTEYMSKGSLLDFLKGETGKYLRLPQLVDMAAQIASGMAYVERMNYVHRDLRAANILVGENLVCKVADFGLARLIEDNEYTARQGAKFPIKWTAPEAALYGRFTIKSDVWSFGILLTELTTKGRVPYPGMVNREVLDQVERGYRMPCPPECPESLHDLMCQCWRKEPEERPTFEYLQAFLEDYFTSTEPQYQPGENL

As usually defined, the pIC50 is the IC50 on a negative log10 scale, so that one unit is a factor of ten. Higher therefore signals a small IC50. As to `CC(=O)N[C@@H](Cc1ccc(OP(=O)(O)O)cc1)C(=O)N[C@@H](CCC(N)=O)c1nc(Cc2ccc(Cl)cc2Cl)no1`, the figures for the negative logarithm of the IC50 (pIC50) in assay [1], in assay [2] and in assay [3] were less than 3.30, less than 3.30 and 3.74, respectively.
Turning to `CC(=O)N[C@@H](Cc1ccc(OP(=O)(O)O)cc1)C(=O)NC(C)(C)c1nc(Cc2ccc(C(F)(F)F)cc2)no1`, the pIC50 in assay [1] is 3.31; in assay [2], less than 3.30; in assay [3], 3.64.
The corresponding values for `CC[C@H](C)[C@H](NC(=O)[C@H](CCC(=O)O)NC(=O)[C@H](CCC(=O)O)NC(=O)[C@H](Cc1ccc(OP(=O)(O)O)cc1)NC(C)=O)C(N)=O` are 5.22, 3.77 and 3.28.
As to `CC(=O)N[C@@H](Cc1ccc(OP(=O)(O)O)cc1)C(=O)N[C@@H](CC(=O)O)C(=O)N[C@H](C(=O)N[C@@H](CC(C)C)C(N)=O)C(C)C` (Ac-[pY]DVL-NH2), the pIC50 in assay [1] was 3.58; in assay [2], 3.41; in assay [3] it was 3.48.
Turning to `CC(=O)N[C@@H](Cc1ccc(OP(=O)(O)O)cc1)C(=O)N[C@@H](CCC(N)=O)c1nc(Cc2ccc3ccccc3c2)no1`, the pIC50 in assay [4] was 3.49; in assay [1], 3.56; in assay [2] it was less than 3.30.
Taken in the same sequence, the figures for `CC(=O)N[C@@H](Cc1ccc(OP(=O)(O)O)cc1)C(=O)N[C@@H](CCC(N)=O)c1nc(Cc2ccc(Cl)c(Cl)c2)no1` were 3.36, 3.69 and less than 3.30.
Taken in the same sequence, the figures for `CC(=O)N[C@@H](Cc1ccc(OP(=O)(O)O)cc1)C(=O)N[C@@H](CCc1ccccc1)c1nc(Cc2ccc3ccccc3c2)no1` were less than 3.30, 4.11 and 3.54.
The corresponding values for `CC(=O)N[C@@H](Cc1ccc(OP(=O)(O)O)cc1)C(=O)N[C@@H](CO)c1nc(Cc2ccc3ccccc3c2)no1` are 3.32, 4.00 and less than 3.30.
Regarding `CC(=O)N[C@@H](Cc1ccc(OP(=O)(O)O)cc1)C(=O)NCCc1nc(Cc2ccc(C(F)(F)F)cc2)no1`, the negative-log IC50 (pIC50) in assay [1], in assay [2] and in assay [3] was less than 3.30 each time.
Regarding `O=C(Cc1ccccc1)N[C@@H](Cc1ccc(OP(=O)(O)O)cc1)C(=O)N[C@@H](CO)c1nc(Cc2ccc3ccccc3c2)no1`, the values for the pIC50 in assay [4], in assay [1] and in assay [2] were 3.43, 4.17 and less than 3.30, respectively.
Taken in the same sequence, the figures for `O=C(Cc1ccccc1)N[C@@H](Cc1ccc(OP(=O)(O)O)cc1)C(=O)N[C@@H](CO)c1nc(Cc2ccc(C(F)(F)F)cc2)no1` were less than 3.30, 3.79 and 3.50.
On to `CC(=O)N[C@@H](Cc1ccc(OP(=O)(O)O)cc1)C(=O)N[C@@H](CO)c1nc(Cc2ccc(Cl)c(Cl)c2)no1`, for which the pIC50 in assay [4] was less than 3.30; in assay [1], 4.12; in assay [2], less than 3.30.
For the compound `CC(=O)N[C@@H](Cc1ccc(OP(=O)(O)O)cc1)C(=O)N[C@@H](CCc1ccccc1)c1nc(Cc2ccc(C(F)(F)F)cc2)no1`, the pIC50 in assay [4] is less than 3.30; in assay [1], 4.02; in assay [2] it was 3.49.
Take `CC(=O)N[C@@H](Cc1ccc(OP(=O)(O)O)cc1)C(=O)NCc1nc(Cc2ccc(C(F)(F)F)cc2)no1`: the pIC50 in assay [1] is less than 3.30; in assay [2], less than 3.30; in assay [3], 3.89.
With `CC(=O)N[C@@H](Cc1ccc(OP(=O)(O)O)cc1)C(=O)N[C@@H](CC(N)=O)C(=O)N[C@@H](CCC(=O)O)C(=O)N[C@@H](CC(C)C)C(N)=O` (Ac-[pY]NEL-NH2), the results for the negative-log IC50 (pIC50) in assay [1], in assay [2] and in assay [3] were 3.63, 3.38 and 3.37, respectively.
With `CC(=O)N[C@@H](Cc1ccc(OP(=O)(O)O)cc1)C(=O)N[C@@H](CCC(N)=O)c1nc(CCc2ccccc2)no1`, the values for the pIC50 in assay [1], in assay [2] and in assay [3] were 3.81, less than 3.30 and less than 3.30, respectively.
Regarding `CC(=O)N[C@@H](Cc1ccc(OP(=O)(O)O)cc1)C(=O)N[C@@H](CCc1ccccc1)c1nc(Cc2ccc(Cl)c(Cl)c2)no1`, the figures for the pIC50 in assay [4], in assay [1] and in assay [2] were 3.47, 4.22 and 3.60, respectively.
Taken in the same sequence, the figures for `CC(=O)N[C@@H](Cc1ccc(OP(=O)(O)O)cc1)C(=O)N[C@@H](C)c1nc(Cc2ccc(Cl)c(Cl)c2)no1` were less than 3.30, 4.14 and less than 3.30.
Consider `CC(=O)N[C@@H](Cc1ccc(OP(=O)(O)O)cc1)C(=O)N[C@@H](CCC(N)=O)c1nc(Cc2ccccc2)no1`, for which the pIC50 in assay [4] was 3.34; in assay [1], 4.14; in assay [2] it was less than 3.30; in assay [3] it was less than 3.30.
